From ChEMBL document CHEMBL1914459 (Bioorg Med Chem Lett, 2011)

Experiments:
[1] = Intrinsic clearance in rat hepatocytes assessed as per 1 x 10^6 cells
[2] = Inhibition of human recombinant aldose reductase 2 after 15 mins by spectrophotometry analysis
[3] = target: T1, Prostaglandin D2 receptor 2 (Homo sapiens, UniProt Q9Y5Y4); assay: Displacement of [3H]PGD2 from human CRTH2 receptor
T1 sequence (Q9Y5Y4 whole entry): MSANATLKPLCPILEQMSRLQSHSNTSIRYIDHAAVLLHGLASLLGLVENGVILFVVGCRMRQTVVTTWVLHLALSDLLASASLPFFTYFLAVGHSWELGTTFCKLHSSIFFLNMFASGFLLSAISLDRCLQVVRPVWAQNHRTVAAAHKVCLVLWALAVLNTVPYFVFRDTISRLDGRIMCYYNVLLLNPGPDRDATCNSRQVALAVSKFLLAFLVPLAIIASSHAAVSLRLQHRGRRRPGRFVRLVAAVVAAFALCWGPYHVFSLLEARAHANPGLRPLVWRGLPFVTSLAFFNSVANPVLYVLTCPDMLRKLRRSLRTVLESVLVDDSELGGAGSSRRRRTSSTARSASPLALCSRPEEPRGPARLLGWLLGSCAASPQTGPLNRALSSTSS
Procedure, shortened: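 Radioligand binding with ³H-PGD₂ as the labelled ligand; IC₅₀ reported as mean of n >2 measurements.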

[4] = Lipophilicity, log D of the compound at pH 7.4; conditions: buffer
[5] = target: Aldehyde reductase AKR1A1 (Homo sapiens); assay: Inhibition of human recombinant aldose reductase 1 after 15 mins by spectrophotometry analysis
[6] = Half life in Sprague-Dawley rat at 1 mg/kg, iv; type: ADME, organism-based; design: dose 1 mg/kg, route intravenous; conditions: in vivo
[7] = target: Cytochrome P450 2C9 (Homo sapiens, UniProt P11712); assay: Inhibition of CYP2C9; type: ADME
Cytochrome P450 2C9, sequence (P11712 whole entry): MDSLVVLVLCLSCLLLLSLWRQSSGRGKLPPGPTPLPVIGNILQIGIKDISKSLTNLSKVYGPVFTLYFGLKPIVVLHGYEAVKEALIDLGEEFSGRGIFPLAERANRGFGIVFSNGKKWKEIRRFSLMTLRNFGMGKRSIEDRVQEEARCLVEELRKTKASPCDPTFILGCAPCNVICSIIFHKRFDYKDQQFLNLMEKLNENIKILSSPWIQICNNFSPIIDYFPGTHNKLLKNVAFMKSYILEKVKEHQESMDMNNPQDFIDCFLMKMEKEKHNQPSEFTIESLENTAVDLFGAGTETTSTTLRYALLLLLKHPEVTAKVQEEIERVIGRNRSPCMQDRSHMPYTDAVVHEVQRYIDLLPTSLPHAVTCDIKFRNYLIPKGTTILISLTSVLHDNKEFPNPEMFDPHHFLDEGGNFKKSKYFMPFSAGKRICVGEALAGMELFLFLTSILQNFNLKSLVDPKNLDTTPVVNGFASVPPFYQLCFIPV

[8] = Oral bioavailability in Sprague-Dawley rat at 4 mg/kg; type: ADME, organism-based; conditions: in vivo
[9] = Clearance in Sprague-Dawley rat at 1 mg/kg, iv; type: ADME, organism-based; design: dose 1 mg/kg, route intravenous; conditions: in vivo
[10] = Volume of distribution at steady state in Sprague-Dawley rat at 1 mg/kg, iv; type: ADME, organism-based; design: dose 1 mg/kg, route intravenous; conditions: in vivo, read-out: Vdss
[11] = target: T1, Prostaglandin D2 receptor 2; assay: Antagonist activity at human CRTh2 receptor expressed in HEK cells assessed as inhibition of PGD2-induced calcium flux; type: functional, cell-based, HEK293
[12] = Oral bioavailability in Sprague-Dawley rat at 3 mg/kg; type: ADME, organism-based; conditions: in vivo
[13] = organism: Homo sapiens; assay: Selectivity ratio of IC50 for human recombinant aldose reductase 1 to IC50 for human CRTh2 receptor
Procedure, shortened: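 Ratio of two IC50s from separate assays. […] ALR1 activity was followed at […] as NADPH oxidation, at 22 °C. All reagents except NADPH were preincubated 15 min before NADPH started the reaction. Initial linear rates were corrected for non-enzymatic NADPH oxidation, and % inhibition was taken against no-compound control.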

[14] = target: Aldo-keto reductase family 1 member B1 (Rattus norvegicus, UniProt P07943); assay: Inhibition of rat aldose reductase

Structure (SMILES) | hepatocyte CLint [1] [µL/min/1e6 cells] | IC50 [2] [nM] | IC50 [3] [nM] | logD [4] | further results
Cc1c(Sc2ccc(Cl)cc2)c2cccc(Cl)c2n1CC(=O)O | 75 | 11200 | 60 | 2 | 
Cc1c(Sc2ccc(Cl)cc2)c2cc(F)ccc2n1CC(=O)O | 19 | > 7940 | 1.6 | 1.8 | IC50 [5]: 3160 nM
Cc1c(Sc2ccc(Cl)cc2)c2c(NS(C)(=O)=O)cccc2n1CC(=O)O | 6 | > 5310 | 1.8 | 0.2 | half-life [6]: 1.7 h; IC50 [7]: 10000 nM; bioavailability [8]: 42%; clearance [9]: 11 mL/min/kg; Vd [10]: 1.1 L/kg
Cc1ccc2c(c1)c(S(=O)(=O)c1ccccc1Cl)c(C)n2CC(=O)O | 21 |  | 178 |  | 
Cc1ccc2c(c1)c(Sc1ccc(Cl)cc1)c(C)n2CC(=O)O | 18 |  | 15 |  | IC50 [7]: 800 nM; IC50 [11]: 87 nM
Cc1c(Sc2ccc(Cl)cc2)c2cc(Cl)ccc2n1C(C)C(=O)O (stereo unspecified) |  |  | 501 |  | 
O=C(O)Cn1cc(Sc2ccc(Cl)cc2)c2cc(Cl)ccc21 |  |  | 89 |  | 
Cc1ccc2c(c1)c(Sc1cccc(Cl)c1)c(C)n2CC(=O)O | 31 | 3160 | 3 | 1.9 | 
Cc1c(Oc2ccc(Cl)cc2)c2c(NS(C)(=O)=O)cccc2n1CC(=O)O | 8 |  | 3.5 | -1 | half-life [6]: 1.4 h; clearance [9]: 20 mL/min/kg; Vd [10]: 1.7 L/kg; bioavailability [12]: > 46%
Cc1c(Sc2ccc(Cl)cc2)c2c(Cl)cccc2n1CC(=O)O |  | 5010 | 25 | 2.2 | IC50 [5]: 1780 nM
Cc1c(F)ccc2c1c(Sc1ccc(Cl)cc1)c(C)n2CC(=O)O |  | 3550 | 1.3 | 2.2 | IC50 [5]: 2240 nM
Cc1c(Oc2ccc(Cl)cc2)c2c(-c3ccccc3)cccc2n1CC(=O)O | 14 |  | 4 |  | 
Cc1c(Sc2ccc(Cl)cc2)c2cc(S(C)(=O)=O)ccc2n1CC(=O)O |  |  | 71 | 0.5 | 
Cc1ccc2c(n1)c(Sc1ccc(Cl)cc1)c(C)n2CC(=O)O |  |  | 56 | 0.4 | 
Cc1ccc2c(c1)c(S(=O)(=O)c1c(Cl)cccc1Cl)c(C)n2CC(=O)O |  |  | 126 |  | 
Cc1c(Sc2ccc(Cl)cc2)c2c(-c3nccs3)cccc2n1CC(=O)O |  |  | 3.5 |  | 
Cc1ccc2c(c1)c(S(=O)(=O)c1cccc(Cl)c1)c(C)n2CC(=O)O |  |  | 79 |  | 
Cc1ccc2c(c1)c(Sc1ccccc1Cl)c(C)n2CC(=O)O | 24 | 11200 | 2.6 | 1.7 | 
Cc1ccc2c(c1)c(Sc1ccc(S(C)(=O)=O)cc1)c(C)n2CC(=O)O | 7 | > 10000 | 1.4 | -0.1 | IC50 [7]: 5200 nM
COc1ccc(Sc2c(C)n(CC(=O)O)c3ccc(C)cc23)cc1 | 24 | 251 | 7.1 | 1 | IC50 [5]: 282 nM
Cc1c(Sc2ccc(Cl)cc2)c2ccc(Cl)cc2n1CC(=O)O | 64 | 2000 | 42 | 2.5 | 
Cc1c(Sc2ccc(Cl)cc2)c2cc(Cl)c(C#N)cc2n1CC(=O)O | 29 |  | 178 |  | 
CNC(=O)c1cccc2c1c(Sc1ccc(Cl)cc1)c(C)n2CC(=O)O | < 3 |  | 45 | -0.9 | 
CCS(=O)(=O)c1ccc(Oc2c(C)n(CC(=O)O)c3ccc(C(F)(F)F)cc23)cc1 |  | > 10000 | 3.5 | 0.3 | IC50 [5]: 3980 nM
CCS(=O)(=O)Nc1cccc2c1c(Oc1ccc(Cl)cc1)c(C)n2CC(=O)O |  |  | 36 |  | 
CC(=O)Nc1cccc2c1c(Oc1ccc(Cl)cc1)c(C)n2CC(=O)O |  |  | 18 | -1.4 | 

Continued, in another order:

hepatocyte CLint [1] [µL/min/1e6 cells] | IC50 [2] [nM] | IC50 [3] [nM] | logD [4] | Structure (SMILES) | further results
12 |  | 0.6 | 0 | Cc1c(Sc2ccc(Cl)cc2)c2c(-c3cnccn3)cccc2n1CC(=O)O | 
25 |  | 1 | 2.6 | Cc1c(Sc2ccc(Cl)cc2)c2c(-c3ccccc3)cccc2n1CC(=O)O | 
 |  | 32 | 0.9 | Cc1c(Sc2ccc(Cl)cc2)c2c(Cl)nccc2n1CC(=O)O | 
< 3 |  | 7.1 | -0.2 | Cc1c(S(=O)(=O)c2ccc(Cl)cc2)c2cc(F)ccc2n1CC(=O)O | 
 | 4470 | 3.5 | 3.7 | Cc1c(Sc2ccc(Cl)cc2)c2cc(-c3ccccc3)ccc2n1CC(=O)O | IC50 [5]: 1780 nM
 |  | 794 |  | Cn1c(CC(=O)O)c(Sc2ccccc2)c2ccccc21 | 
14 | 724 | 71 | -0.4 | COc1cccc(S(=O)(=O)c2c(C)n(CC(=O)O)c3ccc(C)cc23)c1 | Ratio IC50 [13]: < 20; IC50 [5]: 115 nM
8 |  | 56 | 0.2 | CC(=O)Nc1ccc2c(c1)c(Sc1ccc(Cl)cc1)c(C)n2CC(=O)O | 
 |  | 13 |  | Cc1c(Sc2ccc(Cl)cc2)c2cc(Cl)ccc2n1CC(=O)O | IC50 [11]: 35 nM
 |  | 11 | 2.3 | Cc1c(Oc2ccc(Cl)cc2)c2cc(C(F)(F)F)ccc2n1CC(=O)O | 
 | 6310 | 26 | 0.1 | Cc1ccc2c(c1)c(S(=O)(=O)c1ccc(Cl)cc1)c(C)n2CC(=O)O | 
 |  | 11 | 0.6 | Cc1c(Sc2ccc(Cl)cc2)c2c(S(C)(=O)=O)cccc2n1CC(=O)O | 
 |  | 1470 |  | Cc1c(Sc2ccc(Cl)cc2)c2cc(Cl)ccc2n1Cc1nnn[nH]1 | 
< 3 |  | 159 | 0.8 | Cc1c(Sc2ccc(Cl)cc2)c2ccc(S(C)(=O)=O)cc2n1CC(=O)O | 
 |  |  | 1.6 | CCN(C(C)=O)c1cccc2c1c(Sc1ccc(Cl)cc1)c(C)n2CC(=O)O | 
< 5 |  | 1000 | 0.1 | Cc1ccc2c(c1)c([S+]([O-])c1ccc(Cl)cc1)c(C)n2CC(=O)O (stereo unspecified) | 
< 1 | 4470 | 7.1 | 0.4 | CC(=O)Nc1cccc2c1c(S(=O)(=O)c1ccc(Cl)cc1)c(C)n2CC(=O)O | half-life [6]: 0.9 h; Ratio IC50 [13]: 100; clearance [9]: 4 mL/min/kg; Vd [10]: 0.2 L/kg; bioavailability [12]: < 10%; IC50 [5]: 708 nM
6 | 4730 | 6.1 | 1.6 | Cc1c(Sc2ccc(Cl)cc2)c2c(C#N)c(Cl)ccc2n1CC(=O)O | IC50 [5]: 2240 nM
 | > 5840 | 7.9 | -0.8 | Cc1c(S(=O)(=O)c2ccc(Cl)cc2)c2c(NS(C)(=O)=O)cccc2n1CC(=O)O | IC50 [5]: 63 nM
< 3 |  | 5 | 1.3 | Cc1c(Oc2ccc(Cl)cc2)c2cc(F)ccc2n1CC(=O)O | 
 |  | 20 |  | Cc1ccc2c(c1)c(Sc1ccccc1)c(C)n2CC(=O)O | IC50 [11]: 25 nM; IC50 [14]: 157 nM
